Measurements from different studies.
Protocols differ between the studies behind these lines.
Target: High affinity nerve growth factor receptor (NTRK1, Homo sapiens, UniProt P04629)
Mode: inhibitor

| SMILES | effect on | technique | tested at | inhibition [%] |
| --- | --- | --- | --- | --- |
| COc1cc2ncnc(Nc3ccc(Oc4ccccc4)c(C)c3C)c2cc1OC | enzyme activity |  | 1 µM | -1 |
| O=C(Nc1ccc(C(F)(F)F)cc1)Nc1cccc(C(=O)Nc2ccc3[nH]nc(-c4ccccc4)c3c2)c1 | enzyme activity | FRET | 1 µM | 17 |
| CCN(CC)CCNC(=O)c1c(C)[nH]c(/C=C2\C(=O)Nc3ccc(F)cc32)c1C | enzyme activity |  | 10 µM | 99 |
| CCCS(=O)(=O)Nc1ccc(F)c(C(=O)c2c[nH]c3ncc(-c4ccc(Cl)cc4)cc23)c1F | enzyme activity |  | 1 µM | < 10 |
| CN1CC(Oc2cnc(C#N)cc2-c2ccn3nc(NC(=O)C4CC4)cc3c2)C1 | enzyme activity |  | 1 µM | 5 |
| CN1CCN(CC(=O)Nc2cccc(C(=O)Nc3ccc4[nH]ncc4c3)c2)CC1 | enzyme activity | FRET | 1 µM | 14.1 |
| CNCc1ccc(-c2cc(-c3nc(-c4ccc(S(=O)(=O)C(C)C)cc4)cnc3N)on2)cc1 | enzyme activity |  | 0.4 µM | 13 |
| CNC(=O)c1cc(Oc2ccc(NC(=O)Nc3ccc(Cl)c(C(F)(F)F)c3)cc2)ccn1 | enzyme activity |  | 0.3 µM | 36 |
| CN(C)C1CCN(CC#Cc2nn(C3CCCC3)c3nc(NCc4ccccc4)ncc23)C1 (stereo not drawn) | enzyme activity | FRET | 0.1 µM | 6 |
| CSc1nc(C)c(-c2ccnc(Nc3ccc(N4CCOCC4)cc3)c2)[nH]1 | cell-free assay |  | 10 µM | 10.1 |
| O=C(Nc1cccc(C(=O)Nc2ccc3[nH]ncc3c2)c1)Nc1ccccc1C(F)(F)F | enzyme activity | FRET | 1 µM | 51.3 |
| CC/C(=N\NC(=O)NCc1cccc(O)c1)c1ccc(O)c(C)c1O | enzyme activity |  | 0.1 µM | 3.3 |
| CNC(=O)c1cc2c(Oc3ccc(NC(=O)C4(C(=O)Nc5ccc(F)cc5)CC4)cc3)ccnc2cc1OC | enzyme activity | radiometric | 1 µM | 99 |
| Cc1ccc(Nc2nccc(N(C)c3ccc4c(C)n(C)nc4c3)n2)cc1S(N)(=O)=O | enzyme activity |  | 10 µM | 79 |
| O=C(Nc1ccc(OC(F)(F)F)cc1)Nc1cccc(C(=O)Nc2ccc3[nH]ncc3c2)c1 | enzyme activity | FRET | 1 µM | 69.2 |
